Source: ChEMBL document CHEMBL1770122, “Synthesis, antibacterial and antimycobacterial activities of some new 4-aryl/heteroaryl-2,6-dimethyl-3,5-bis-N-(aryl)-carbamoyl-1,4-dihydropyridines” (2011)
≈ marks a conversion by molar mass, not a printed value.

Test system: Mycobacterium tuberculosis
Assay: Antimicrobial activity against multidrug-resistant Mycobacterium tuberculosis C110/09 after 4 weeks
Assay type: functional
Conditions: C110/09, 672 h
Outline: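 L-J proportion method against an MDR clinical isolate resistant to rifampicin, pyrazinamide and isoniazid. Drug in 64, 128 and 256 µg mL-1 dilutions in LJ medium slants, set overnight. Inoculated with 4 mg mL-1 suspension by 3 mm loop, 37 °C, 4 weeks. MIC is the lowest concentration fully inhibiting growth, by CFU versus controls (medium, inoculated, DMSO). Three independent determinations.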

| SMILES | MIC [µg/mL] |
| --- | --- |
| NC(=O)c1cnccn1 [PYRAZINAMIDE] | 128 (≈ 1040 µM) |
| CC1=C(C(=O)Nc2ccccc2C)C(c2ccccn2)C(C(=O)Nc2ccccc2C)=C(C)N1 | 256 (≈ 566 µM) |
| CCc1ccc(C2C(C(=O)Nc3ccccc3)=C(C)NC(C)=C2C(=O)Nc2ccccc2)cc1 | > 256 |
| CC1=C(C(=O)Nc2ccc(C)cc2)C(c2ccccn2)C(C(=O)Nc2ccc(C)cc2)=C(C)N1 | > 256 |
| CC1=C(C(=O)Nc2ccc(C)cc2)C(c2ccc[nH]2)C(C(=O)Nc2ccc(C)cc2)=C(C)N1 | 128 (≈ 291 µM) |
